Assay outcomes (PubChem)
KCNK3 inh: human KCNK3 channel inhibition, primary screen | AID 602410 | O14649 | B-score at 10 µM | CHO-KCNK3 thallium flux, FluxOR fluorescence; hits give low values | 340,000 tested, 0.84% active;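 active = B-score under library mean minus 4 SD, starting fluorescence ratio at most library mean plus 5 SD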;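 note: more negative B-score means stronger inhibition of thallium flux through KCNK3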
KCNQ1 act: potentiators or activators of human KCNQ1 potassium channel | CHO-K1 KCNQ1, thallium flux FluxOR fluorescence; hits give high values | B-score at 10 µM | 310,000 tested, 0.35% active;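 active = fluorescence ratio B-score, a plate-corrected score, at least three library SD, with initial intensity B-score within 5 SD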
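Medium – assay buffer, equal DMSO in all wells · Material – CHO-K1 cell line with stable KCNQ1 potassium channel expression · Signal – kinetic FluxOR thallium fluorescence, 10-s 1-Hz baseline, 110-s post-stimulus read · Compound – single concentration per compound, DMSO matched to controls · Schedule – 37 °C overnight plating, 90-min dark dye load, 20-min compound pretreatment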
KCNK9 block: blocks the human KCNK9 two-pore domain potassium channel; Q9NPC2; HEK293 KCNK9, FluxOR thallium flux fluorescence; hits give low values; B-score at 10 µM; 310,000 tested, 1.2% active; AID 488922;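 active = ratio B-score over 3 SD below the library mean, with starting fluorescence within 5 SD of its mean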;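 note: negative B-score means less thallium flux so channel inhibition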
hERG protect: shields human hERG channel from block by proarrhythmic agents. Q12809. CHO-hERG, FluxOR thallium flux, dofetilide IC70 present. activation (rescue from dofetilide block), less the hit threshold, % at 10 µM. 310,000 tested, 0.51% active. AID 1511;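 active = activation above the mean of controls blocked by dofetilide plus 5 SD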;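 note: thallium influx through hERG after potassium depolarization seen as dye fluorescence rise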
Target sequence (Q12809 whole entry, looked up): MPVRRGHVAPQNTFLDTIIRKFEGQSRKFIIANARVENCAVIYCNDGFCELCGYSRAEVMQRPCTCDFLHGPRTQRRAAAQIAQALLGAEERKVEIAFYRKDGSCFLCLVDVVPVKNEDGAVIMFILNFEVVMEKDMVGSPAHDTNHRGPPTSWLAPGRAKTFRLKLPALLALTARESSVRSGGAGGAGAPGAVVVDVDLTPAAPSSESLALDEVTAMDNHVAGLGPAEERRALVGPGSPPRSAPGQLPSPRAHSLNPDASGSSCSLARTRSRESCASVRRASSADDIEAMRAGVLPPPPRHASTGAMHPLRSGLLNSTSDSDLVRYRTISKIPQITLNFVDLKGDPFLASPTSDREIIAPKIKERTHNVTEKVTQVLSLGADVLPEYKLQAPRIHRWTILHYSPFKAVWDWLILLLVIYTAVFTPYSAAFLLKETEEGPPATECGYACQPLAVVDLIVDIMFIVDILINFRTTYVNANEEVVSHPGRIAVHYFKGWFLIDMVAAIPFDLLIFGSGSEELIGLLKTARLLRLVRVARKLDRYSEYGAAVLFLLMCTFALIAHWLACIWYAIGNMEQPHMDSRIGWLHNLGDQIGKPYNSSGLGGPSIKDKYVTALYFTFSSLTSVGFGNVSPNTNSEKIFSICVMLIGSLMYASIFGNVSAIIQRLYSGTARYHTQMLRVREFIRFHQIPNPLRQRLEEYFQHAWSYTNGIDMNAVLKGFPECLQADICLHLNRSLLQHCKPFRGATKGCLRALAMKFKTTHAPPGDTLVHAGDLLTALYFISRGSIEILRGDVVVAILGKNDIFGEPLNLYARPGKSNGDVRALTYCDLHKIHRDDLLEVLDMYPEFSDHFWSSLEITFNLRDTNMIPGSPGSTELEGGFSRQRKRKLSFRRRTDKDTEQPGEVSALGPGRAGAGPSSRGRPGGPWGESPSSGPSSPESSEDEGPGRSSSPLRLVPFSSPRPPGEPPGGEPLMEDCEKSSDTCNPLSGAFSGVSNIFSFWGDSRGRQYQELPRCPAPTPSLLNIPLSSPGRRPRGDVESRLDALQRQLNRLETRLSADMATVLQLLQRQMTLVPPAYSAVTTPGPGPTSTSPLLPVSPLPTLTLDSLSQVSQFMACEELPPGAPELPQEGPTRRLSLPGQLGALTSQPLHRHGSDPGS
KCNQ1 inh: blocks the human KCNQ1 potassium channel. CHO-K1 KCNQ1, FluxOR thallium flux fluorescence; hits give high values. B-score at 10 µM. 310,000 tested, 1.3% active. AID 2642;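 active = compounds whose thallium flux B-score, printed positive for inhibition, exceeds three library SD while starting fluorescence stays within three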;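 note: channel opened by potassium depolarization with thallium stimulus after 20 min compound exposure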
KCNK3 confirm: confirmation of human KCNK3 two-pore domain potassium channel inhibitors; ratio percent of control, % at 10 µM; CHO-KCNK3 thallium flux, FluxOR fluorescence; 0% buffer, 100% carvedilol maximal block; shares compounds with KCNK3 inh; 2,400 tested, 99% active;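 active = ratio percent of control, averaged over triplicates, above buffer control mean plus 5 SD, cut at about 64% in these data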;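 note: ratio is the fluorescence rise from min to max over baseline after thallium stimulus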
KCNK3 uninduced: counter-screen for KCNK3 inhibitors: effect in non-induced cells. shares compounds with KCNK3 inh. non-induced KCNK3 parental cells, FluxOR thallium flux; hits give low values. thallium flux ratio (lower = more inhibition) at 10 µM. 2,400 tested, 40% active. AID 651747;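 active = thallium flux ratio, averaged over three wells, more than 5 SD below the buffer control mean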;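 note: host cells are CHO cells without KCNK3 induction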
Large screens that a line does not name were inactive (follow-up assays come after a bar, where shown). A selection: hits, their analogues and other compounds. The true share with any hit is near 3.1%.

CCN(CC)S(=O)(=O)c1ccc(NC(=O)c2cccs2)cc1	KCNK3 inh -10 | KCNK3 confirm 83 | KCNK3 uninduced inactive
CC1=NN(C(=S)Nc2ccccc2)C(c2ccccc2)C1 (centres undefined)	none
Cc1ccc2nc(SC(C)C(=O)Nc3cccc([N+](=O)[O-])c3)[nH]c2c1 (centres undefined)	none
CC(=O)N1N=C2/C(=C/c3ccccc3)CCCC2C1c1ccccc1 (centres undefined)	KCNK3 inh -9.6 | KCNK3 confirm 103 | KCNK3 uninduced inactive
CCSc1nnc(-c2cccc(S(=O)(=O)N(CC)CC)c2)n1Cc1ccccc1	KCNK3 inh -9.8 | KCNK3 confirm 93 | KCNK3 uninduced inactive
O=C1c2ccccc2C(Nc2ccc(S(=O)(=O)N3CCCCC3)cc2)N1Cc1ccco1 (centres undefined)	KCNK3 inh -12, KCNK9 block -7.2 | KCNK3 confirm 100 | KCNK3 uninduced inactive
COCCCN(C(=S)Nc1cc(Cl)cc(Cl)c1)C(C)c1ccccn1 (centres undefined)	KCNK3 inh -11, KCNQ1 inh 8 | KCNK3 confirm 123 | KCNK3 uninduced 0.16
O=c1c2ccccc2[nH]c(=S)n1CCN1CCCCC1	none
CC1=C(C(=O)OC2CCCCC2)C(c2ccc(N(C)C)cc2)NC(=O)N1 (centres undefined)	none
O=C(NCCOC(=O)c1ccccc1)c1ccccc1	none (no result: KCNQ1 act, KCNK9 block, hERG protect, KCNQ1 inh)
c1ccc(SCc2cc(-c3ccccc3)no2)cc1	KCNK3 inh -10 | KCNK3 confirm 100 | KCNK3 uninduced inactive
C[C@@H]1CC=C[C@H]2[C@H]1C(=O)N(Cc1ccccc1)[C@H]2c1ccoc1	none
COC(=O)c1ccc(/C=N/NC(=O)C2CC(=O)N(c3ccc(OC)cc3)C2)cc1 (centres undefined)	none
O=C(NCCc1ccccc1)c1ccc2c(=O)[nH]c3c(C(=O)NCC4CCCO4)sc(=S)n3c2c1 (centres undefined)	KCNK3 inh -12, KCNQ1 inh 8 | KCNK3 confirm 118 | KCNK3 uninduced inactive
COc1cccc(OCCn2cc(C(C)=O)c3ccccc32)c1	KCNK3 inh -9.2 | KCNK3 confirm 124 | KCNK3 uninduced inactive
Cn1c2ccccc2c(=O)c2ccc(C#CC3(O)CCCCC3)cc21	none
COc1ccccc1OCCn1cc(C(=O)c2ccco2)c2ccccc21	KCNK3 inh -12, KCNK9 block -7.4 | KCNK3 confirm 102 | KCNK3 uninduced inactive
CCOC(=O)c1c(NC(=O)C2CCCO2)sc(C)c1C (centres undefined)	KCNK3 inh -11 | KCNK3 confirm 109 | KCNK3 uninduced inactive
Cc1sc2ncnc(N3CCN(S(=O)(=O)c4ccc(Br)cc4)CC3)c2c1C	KCNK3 inh -12 | KCNK3 confirm 116 | KCNK3 uninduced 0.15
CC(Oc1ccc(F)cc1)C(=O)Nc1sc2c(c1C(=O)NCc1cccnc1)CCCC2 (centres undefined)	KCNK3 inh -8.9 | KCNK3 confirm 113 | KCNK3 uninduced inactive
CCn1nccc1C(=O)Nc1ccc(Cl)cn1	none
O=C(CSc1ccc(Cl)cc1Cl)N1CCC(c2nc3ccccc3s2)CC1	KCNK3 inh -15 | KCNK3 confirm 124 | KCNK3 uninduced inactive
Cc1ccc(-c2nc(CN(Cc3cnn(C)c3)C(C)C)c(C)o2)o1	none
CCCNS(=O)(=O)c1cc(CN2C(=O)c3cccnc3C2=O)ccc1OC	none
Cc1c(C(=O)N(C)Cc2ccccc2)oc2c(Cl)cccc12	KCNK3 inh -11 | KCNK3 confirm 110 | KCNK3 uninduced inactive
O=C(c1cc(COc2ccc3ncccc3c2)on1)N1CCCC(O)C1 (centres undefined)	none
CSc1nc2c(c(=O)[nH]1)C(c1ccc(Cl)cc1)CC(=O)N2 (centres undefined)	none
COc1ccc([C@@H]2CC=C(C(=O)O)[C@H](c3ccc(Cl)cc3)N2S(=O)(=O)c2ccc(C)cc2)cc1OC	none (no result: KCNQ1 act, KCNK9 block, hERG protect, KCNQ1 inh)
O=C1CC(c2ccccc2)CC(=O)N1c1ccc(C(F)(F)F)cc1	none (no result: KCNQ1 act, KCNK9 block, hERG protect, KCNQ1 inh)
N#Cc1ccccc1Sc1ccccc1C(=O)OCc1nnc(-c2ccccc2)o1	KCNK3 inh -9.9 | KCNK3 confirm 78 | KCNK3 uninduced inactive
CC1CCc2sc(C(=O)N/N=C/c3ccc(O)cc3)cc2C1 (centres undefined)	KCNK3 inh -10 | KCNK3 confirm 57 | KCNK3 uninduced inactive
O=C(CCN1CCCCC1)NNC(=S)NC(=O)c1ccc(Br)cc1	none
Cc1c(C(=O)OC(C)C(=O)N(C)Cc2ccccc2)oc2ccccc12 (centres undefined)	KCNK3 inh -12 (no result: KCNQ1 act, KCNK9 block, hERG protect, KCNQ1 inh) | KCNK3 confirm 77 | KCNK3 uninduced inactive
Nc1ccc2nc(SCc3ccc([N+](=O)[O-])cc3)sc2c1	none
O=C1NC(=O)C(=Cc2ccccc2[N+](=O)[O-])S1	none (no result: KCNQ1 act, KCNK9 block, hERG protect, KCNQ1 inh)
COc1cc(Cl)c(C)cc1NC(=O)CN(C)Cc1cccc(OC)c1OC	KCNK3 inh -13 | KCNK3 confirm 99 | KCNK3 uninduced inactive
Cc1nc(N2CCN(c3ccccn3)CC2)c2c(C)c(C(=O)Nc3ccccc3F)sc2n1	none
COc1ccc(N(CCCN2C(=O)c3cccc4cccc(c34)C2=O)C(=O)c2ccncc2)cc1	none
COc1cc(CC(=O)N2CCN(C(=O)C3CCCO3)CC2)cc(OC)c1OC (centres undefined)	none (no result: KCNQ1 act, KCNK9 block, hERG protect, KCNQ1 inh)
O=C1C(Cl)=C(NCCc2ccccc2)C(=O)c2ccccc21	KCNK3 inh -14 (no result: KCNQ1 act, KCNK9 block, hERG protect, KCNQ1 inh) | KCNK3 confirm 161 | KCNK3 uninduced 0.065
COc1cc(C(=O)NCC(=O)N/N=C/c2ccc(-c3ccc([N+](=O)[O-])cc3)o2)cc(OC)c1OC	KCNK3 inh -10 | KCNK3 confirm 95 | KCNK3 uninduced inactive
COc1ccc(C)cc1NC(=O)NNC(=O)C1CCC(C(C)(C)C)CC1 (centres undefined)	none
Cc1ccc(S(=O)(=O)N2CCCCC2)cc1NC(=O)CSc1ncnc2ccccc12	none
CCN1CCSc2ccc(C(=O)NCc3cc(Br)ccc3OC)cc21	KCNK9 block -7 | KCNK3 confirm 92 | KCNK3 uninduced inactive
O=C(NCc1cccc(C(F)(F)F)c1)N1CCN(C(=O)c2ccccc2)CC1	none (no result: KCNQ1 act, KCNK9 block, hERG protect, KCNQ1 inh)
O=C(NC(=S)Nc1cccnc1Cl)c1ccc(F)cc1	none
Cc1ccc(C)c(Nc2cc(C(=O)NCc3cccnc3)c3ccccc3n2)c1	KCNK3 inh -8.9, KCNK9 block -7.9 | KCNK3 confirm 87 | KCNK3 uninduced inactive
CCc1ccc(NC(=O)c2sc3nc(C)nc(N4CCN(c5ccccn5)CC4)c3c2C)cc1	KCNK3 inh -12, KCNQ1 inh 6 | KCNK3 confirm 139 | KCNK3 uninduced 0.11
